The values below come from ChEMBL document CHEMBL3734651, “Synthesis of dihydropyrimidine α,γ-diketobutanoic acid derivatives targeting HIV integrase” (Eur J Med Chem, 2015).

As usually defined, the CC50 is the concentration at which the toxic effect on the cells reaches its halfway point. For orientation: pEC50 means the EC50 on a negative log10 scale, so that one unit is a factor of ten. As usually defined, the pIC50 is the IC50 on a negative log10 scale, so that one unit is a factor of ten.

One data set has as its system PBMC. Description: (§1) Cytotoxicity against human PBMC assessed as reduction in cell growth incubated for 5 days by CellTiter 96 AQueous One Solution cell proliferation assay. Type of data set: cell-based. The conditions noted are these: pbmc, 120 h.
For a further data set, the system named is Vero. Description: (§2) Cytotoxicity against African green monkey Vero cells assessed as reduction in cell growth incubated for 5 days by CellTiter 96 AQueous One Solution cell proliferation assay. Type of data set: cell-based. The conditions noted are these: chlorocebus sabaeus, vero, 120 h.
Data set [1] concerns Human immunodeficiency virus 1. Description: Antiviral activity against HIV1 infected in human peripheral blood mononuclear cells assessed as inhibition of reverse transcriptase activity incubated for 6 days. Type of data set: functional, organism-based. The conditions noted are these: Human immunodeficiency virus 1, 144 h.
The test system of the next data set is CCRF-CEM. Description: (§3) Cytotoxicity against human CEM cells assessed as reduction in cell growth incubated for 5 days by CellTiter 96 AQueous One Solution cell proliferation assay. Format: cell-based. The conditions noted are these: ccrf-cem, 120 h.
The target in data set [2] is T1, Human immunodeficiency virus type 1 integrase (Human immunodeficiency virus 1, UniProt Q7ZJM1). Description: Inhibition of recombinant HIV-1 integrase 3'-processing activity expressed in Escherichia coli BL21(DE3) cells using 32P-labeled DNA substrate after 1 hr by densitometric analysis. The essentials:
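Reaction run 1 h at 37 °C, then stopped with an equal volume of formamide loading buffer containing 1% SDS, 0.25% bromophenol blue and xylene cyanol. Products resolved on 16% denaturing polyacrylamide sequencing gels; dried gels imaged. Value reported as the concentration giving 50% inhibition.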

For data set [3], the target named is T1, Human immunodeficiency virus type 1 integrase. Description: Inhibition of recombinant HIV-1 integrase stand transfer activity expressed in Escherichia coli BL21(DE3) cells using 32P-labeled DNA substrate after 1 hr by densitometric analysis.
The nature of data set [4]: as §1. Type of data set: cell-based. As to conditions: PBMC (peripheral blood mononuclear cells).
Data set [5] in a line: as §2. Format: cell-based. As to conditions: chlorocebus sabaeus, Vero cells.
Data set [6] can be described thus: as §3. Type of data set: cell-based, CCRF-CEM. The conditions noted are these: CEM (CCRF-CEM) cells.

pEC50, pIC50: −log10 of the molar value.

T1 sequence (Q7ZJM1 whole entry): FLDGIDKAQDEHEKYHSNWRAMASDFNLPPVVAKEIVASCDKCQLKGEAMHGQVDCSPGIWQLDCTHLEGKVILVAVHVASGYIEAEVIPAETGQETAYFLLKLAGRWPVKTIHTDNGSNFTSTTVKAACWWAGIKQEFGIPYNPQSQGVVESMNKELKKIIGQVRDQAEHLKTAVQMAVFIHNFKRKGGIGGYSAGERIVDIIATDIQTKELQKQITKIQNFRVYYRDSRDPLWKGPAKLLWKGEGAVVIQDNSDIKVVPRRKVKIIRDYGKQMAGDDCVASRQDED

Take `CCOC(=O)c1c(-c2ccccc2)nc(=O)n(Cc2ccc(C(=O)/C=C(\O)C(=O)OC(C)C)cc2)c1CC`: the CC50 in the data set with PBMC is more than 100 µM; in the data set on Vero, more than 100 µM; in the data set on CCRF-CEM it was 21.4 µM. In addition, in [1], the pEC50 is less than 4.00.
On to `CCOC(=O)c1c(-c2ccc(F)cc2)nc(=O)n(Cc2ccc(C(=O)/C=C(\O)C(=O)O)cc2)c1C(C)C`, for which the figures for the pIC50 in [2] and in data set [3] were 4.40 and 5.44, respectively.
For `CCOC(=O)c1c(CC)nc(SCc2ccc(C(=O)/C=C(\O)C(=O)O)cc2)nc1-c1ccc(OC)cc1` the same measures were 4.51 and 5.64.
For `CCOC(=O)c1c(-c2ccccc2)nc(=O)n(Cc2ccc(C(=O)/C=C(\O)C(=O)O)cc2)c1C(C)C` the same measures were 4.43 and 5.64.
For the compound `CCOC(=O)c1c(CC)nc(SCc2ccc(C(=O)/C=C(\O)C(=O)O)cc2)nc1-c1ccc(F)cc1`, the pIC50 in data set [2] is 4.53; in data set [3], 6.04.
Taken in the same sequence, the figures for `CCOC(=O)c1c(CC)nc(SCc2ccc(C(=O)/C=C(\O)C(=O)O)cc2)nc1-c1ccccc1` were 4.68 and 5.65.
Taken in the same sequence, the figures for `CCOC(=O)c1c(-c2ccc(OC)cc2)nc(=O)n(Cc2ccc(C(=O)/C=C(\O)C(=O)O)cc2)c1-c1ccccc1` were 4.76 and 5.72.
Turning to `CCOC(=O)c1c(-c2ccc(F)cc2)nc(=O)n(Cc2ccc(C(=O)/C=C(\O)C(=O)O)cc2)c1-c1ccccc1`, the pIC50 in [2] is 4.78; in [3] it was 5.62.
For `CCOC(=O)c1c(Cc2ccccc2)nc(=O)n(Cc2ccc(C(=O)/C=C(\O)C(=O)O)cc2)c1C` the same measures were 4.77 and 6.72.
For `CCOC(=O)c1c(-c2ccccc2)nc(SCc2ccc(C(=O)/C=C(\O)C(=O)O)cc2)nc1-c1ccccc1` the same measures were 4.52 and 5.21.
For `CCOC(=O)c1c(-c2cc(C)cc(C)c2)nc(=O)n(Cc2ccc(C(=O)/C=C(\O)C(=O)O)cc2)c1-c1ccccc1` the same measures were 4.79 and 5.89.
On to `CCOC(=O)c1c(-c2ccccc2)nc(=O)n(Cc2ccc(Cc3cccc(C(=O)/C=C(\O)C(=O)OC(C)C)c3)cc2)c1CC`, for which the values for the CC50 at 120 h in [4], in [5] and in [6] were 47.6 µM, more than 100 µM and 8.9 µM, respectively. The pEC50 in [1] was 4.43.
With `CCOC(=O)c1c(-c2ccccc2)nc(=O)n(Cc2ccc(C(=O)/C=C(\O)C(=O)O)cc2)c1CC`, the results for the pIC50 in [2] and in [3] were 4.72 and 6.19, respectively.
Turning to `CCOC(=O)c1c(-c2ccc(OC)cc2)nc(=O)n(Cc2ccc(C(=O)/C=C(\O)C(=O)OC(C)C)cc2)c1-c1ccccc1`, the CC50 at 120 h in data set [4] is more than 100 µM; in data set [5], more than 100 µM; in data set [6], 25.3 µM. The negative-log EC50 (pEC50) in data set [1] was 4.09.
On to `Cc1cn([C@H]2C[C@H](N=[N+]=[N-])[C@@H](CO)O2)c(=O)[nH]c1=O` [ZIDOVUDINE], for which, in [4], the CC50 at 120 h was more than 100 µM. Further, the values for the CC50 in the data set on Vero and in the data set on CCRF-CEM were 39.5 µM and 56.1 µM, respectively.
As to `CCOC(=O)c1c(-c2ccccc2)nc(=O)n(Cc2ccc(C(=O)/C=C(\O)C(=O)O)cc2)c1C`, the pIC50 in data set [2] is less than 3.95; in data set [3] it was 5.62.
As to `CCOC(=O)c1c(-c2ccccc2)nc(=O)n(Cc2ccc(C(=O)/C=C(\O)C(=O)O)cc2)c1-c1ccccc1`, the values for the pIC50 in data set [2] and in [3] were 4.74 and 5.70, respectively.
For `CCOC(=O)c1c(-c2ccc(OC)cc2)nc(=O)n(Cc2ccc(C(=O)/C=C(\O)C(=O)O)cc2)c1C(C)C` the same measures were 4.72 and 5.48.
On to `CCOC(=O)c1c(-c2ccccc2)nc(SCc2ccc(C(=O)/C=C(\O)C(=O)O)cc2)nc1-c1ccc(F)cc1`, for which the values for the pIC50 in data set [2] and in [3] were 4.66 and 5.55, respectively.
For `CCOC(=O)c1c(-c2ccccc2)nc(SCc2ccc(C(=O)/C=C(\O)C(=O)O)cc2)nc1-c1ccc(OC)cc1` the same measures were 4.64 and 5.92.
Consider `CCOC(=O)c1c(-c2ccc(F)cc2)nc(=O)n(Cc2ccc(C(=O)/C=C(\O)C(=O)O)cc2)c1CC`, for which the pIC50 in [2] was 4.46; in data set [3] it was 5.96.
As to `CCOC(=O)c1c(Cc2ccccc2)nc(=O)n(Cc2ccc(C(=O)/C=C(\O)C(=O)OC(C)C)cc2)c1C`, the CC50 is 77 µM in the data set with PBMC, 32.9 µM in the data set with Vero and 7.3 µM in the data set with CCRF-CEM. Also, in [1], the pEC50 is 4.76.
For `CCOC(=O)c1c(CC)nc(SCc2ccc(C(=O)/C=C(\O)C(=O)OC(C)C)cc2)nc1-c1ccc(F)cc1` the same measures were 43.2 µM, 39.5 µM, 5.2 µM and 4.59.
Regarding `CCOC(=O)c1c(-c2ccc(OC)cc2)nc(=O)n(Cc2ccc(C(=O)/C=C(\O)C(=O)O)cc2)c1CC`, the pIC50 in data set [2] is 4.14; in [3], 5.25.
Taken in the same sequence, the figures for `CCOC(=O)c1c(-c2ccc(F)cc2)nc(=O)n(Cc2ccc(C(=O)/C=C(\O)C(=O)O)cc2)c1C` were 4.76 and 5.89.
